The source made the active and inactive calls. The calls are words filed in the database; no cut-off is given here.
Experiments:
B-ALL [1] = assay: Antiproliferative activity against mouse B-ALL cells expressing wild type BCR-ABL assessed as reduction in cell viability at 0.1 to 250 uM by CellTiter-Glo assay; assay type: functional, cell-based
Outline: (§1)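 CellTiter-Glo luminescent viability readout. Cells kept at 37 °C under 5% CO2. HMEC primary cells grown in basal medium with growth kit; leukemia lines and murine BCR-ABL (WT, Bax/Bak DKO) cultured per earlier description. Positive controls: staurosporine 25 μM, gambogic acid 10 μM, a toxic quinoline. At least two biological replicates in technical triplicate; luminescence normalized to untreated controls; EC50 computed.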

B-ALL [2] = assay: Antiproliferative activity against mouse B-ALL cells harboring Bax/Bak double knockout mutant assessed as reduction in cell viability at 0.1 to 250 uM by CellTiter-Glo assay; assay type: functional, cell-based; outline: as §1
K562 = assay: Antiproliferative activity against human K562 cells assessed as reduction in cell viability at 0.1 to 250 uM by CellTiter-Glo assay; assay type: functional, cell-based; outline: as §1
U2OS = assay: Antiproliferative activity against human U2OS cells assessed as reduction in cell viability at 0.1 to 250 uM by CellTiter-Glo assay; assay type: functional, cell-based; outline: as §1
MCF7 [3] = assay: Antiproliferative activity against human MCF7 cells assessed as reduction in cell viability at 0.1 to 250 uM by CellTiter-Glo assay; assay type: functional, cell-based; outline: as §1
SUM149PT = assay: Antiproliferative activity against human SUM149 cells assessed as reduction in cell viability at 0.1 to 250 uM after 48 hrs by propidium iodide staining based fluorescence assay; assay type: functional
Outline: (§2)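 MDA-MB-231 and SUM149 seeded at 6 × 10^4 to 2 × 10^5 cells/well, cultured 24 h, then exposed for 48 h. Cells fixed in cold methanol, stained with 0.4% propidium iodide, fluorescence imaged. Viability expressed as percent surviving cells relative to vehicle wells.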

HMEC [4] = assay: Cytotoxicity against human HMEC cells assessed as reduction in cell viability at 0.1 to 250 uM by CellTiter-Glo assay; assay type: cell-based; outline: as §1
KOPN-8 [5] = assay: Induction of mitochondrial membrane potential loss in human KOPN8 cells at 4 uM after 24 hrs by TMRM staining based flow cytometric analysis; assay type: functional, cell-based
Outline: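 TMRM flow cytometry. KOPN-8 (4 × 10^4 or 5 × 10^5 per well) or MCF-7 (2 × 10^4 or 2 × 10^5 per well) were seeded 24 h, then treated 24–48 h. FCCP 10 μM was added 10 min before staining as positive control. Cells were stained with TMRM 100 nM for 0.5 h, then PBS-washed, resuspended in PBS with 1% FBS and analysed by flow cytometry; DAPI flagged compromised cells.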

KOPN-8 [6] = assay: Upregulation of Trx expression in human KOPN8 at 10 uM after 3 to 6 hrs by Western blot analysis; assay type: functional, cell-based
Outline: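 Western blot of KOPN-8 or MCF-7 lysates, 30 μg protein per lane on 4–12% Bis-Tris SDS-PAGE and transferred to nitrocellulose. Blots were probed with an oxidative stress defense antibody cocktail (catalase, SOD1, Trx, smooth muscle actin) and tubulin, and detected with IR-dye secondaries on a LI-COR Odyssey.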

MCF7 [7] = assay: Induction of cell death in human MCF7 cells at 10 uM after 24 hrs; assay type: functional, cell-based
[8] = Half life in human liver microsomes; assay type: ADME, Microsome
[9] = Half life in human plasma; assay type: ADME, cell-free
[10] = Half life in simulated gastric fluid; assay type: ADME
MDA-MB-231 = assay: Antiproliferative activity against human MDA-MB-231 cells assessed as reduction in cell viability at >10 uM after 48 hrs by propidium iodide staining based fluorescence assay; assay type: functional; outline: as §2
KOPN-8 [11] = assay: Cell cycle arrest in human KOPN8 cells assessed as increase in accumulation at G2/M phase at 10 uM incubated for 24 hrs by propidium iodide staining based flow cytometric analysis relative to control; assay type: functional
Outline: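 KOPN-8 plated at 1.00 × 10^6 cells/plate, held 12 h at 37 °C, treated 24 h at 10 μM; DMSO vehicle and 2 μM staurosporine as controls. Cells fixed in cold methanol, RNase-treated, stained with PI (50 μg/mL); cell-cycle distribution by flow cytometry.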

KOPN-8 [12] = assay: Induction of apoptosis in human KOPN8 cells assessed as decrease in viable cells at 10 uM after 24 hrs by Annexin V-FITC and propidium iodide staining based flow cytometry; assay type: functional, cell-based
Outline: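 KOPN-8 cells were plated at 1.00 × 10^6 per plate and held 12 h at 37 °C, then treated 24 h; positive control 2 μM staurosporine, vehicle DMSO. Cells were stained with Annexin V-FITC and PI and analysed by flow cytometry (FACSCalibur). Profiles are representative of three independent biological replicates.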

KOPN-8 [13] = assay: Decrease in cell viability in human KOPN8 cells incubated for 24 hrs by GF-AFC reagent based ApoTox-Glo triplex assay; assay type: functional
Outline: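 ApoTox-Glo Triplex: cells held 12 h at 37 °C, then treated 24 h (100−0.15 μM). Viability/cytotoxicity reagent added, shaken, 30 min at 37 °C; viability read as GF-AFC fluorescence at 400Ex/505Em. Caspase-Glo 3/7 then added, 0.5 h at room temperature, luminescence read. Mean ± SEM of three independent experiments.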

B-ALL [14] = assay: Cytotoxicity against BCR-ABL p185-positive mouse B-ALL cells overexpressing human MCL-1 assessed as inhibition of cell viability after 24 hrs by AnnexinV-FITC/propidium iodide staining based flow cytometric analysis; assay type: functional
B-ALL [15] = assay: Cytotoxicity against BCR-ABL p185-positive mouse B-ALL cells overexpressing human BCL-2 assessed as inhibition of cell viability after 24 hrs by AnnexinV-FITC/propidium iodide staining based flow cytometric analysis; assay type: functional
B-ALL [16] = assay: Cytotoxicity against BCR-ABL p185- positive mouse B-ALL cells overexpressing human BCL-xL assessed as inhibition of cell viability after 24 hrs by AnnexinV-FITC/propidium iodide staining based flow cytometric analysis; assay type: functional
B-ALL [17] = assay: Cytotoxicity against BCR-ABL p185-positive human B-ALL cells harboring MCL-1 triple knock out mutant assessed as inhibition of cell viability after 24 hrs by AnnexinV-FITC/propidium iodide staining based flow cytometric analysis; assay type: functional
HMEC [18] = assay: Induction of ROS generation in human HMEC cells at 30 uM incubated for 1 hr by CellROX green reagent based fluorescence assay; assay type: cell-based
Outline: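 CellROX green ROS assay: cells exposed 1 h at 37 °C (30 μM) with DMSO 0.5% (v/v) negative control, menadione 10 μM positive control, ± NAC (100 μM per figure legend). CellROX green added at 5 μM final, 30 min more; washed, fixed in 4% paraformaldehyde 15 min, fluorescence read at 485 ex/535 em. Mean and SD of at least three experiments; two-way ANOVA.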

[19] = Stability in CH3CN assessed as micheal adduct formation by measuring intact compound incubated for 16 hrs in presence of glutathione by LC-MS analysis; assay type: physicochemical
[20] = Stability in DMSO assessed as micheal adduct formation by measuring intact compound incubated for 16 hrs in presence of NAC by NMR analysis; assay type: physicochemical
[21] = Stability in DMSO assessed as micheal adduct formation by measuring intact compound incubated for 16 hrs in presence of glutathione by NMR analysis; assay type: physicochemical
BJ = assay: Cytotoxicity against human BJ cells assessed as cell viability at >100 uM by CellTiter-Glo assay; assay type: cell-based; outline: as §1

With `CC1=C2CC(C)(C)/C=C/C(=O)/C(C)=C\C3=C[C@H](C)C[C@]3(O2)C1=O` [JATROPHONE] the inhibition (B-ALL [1]) was “Active”, the inhibition (B-ALL [2]) was “Active” and the inhibition (K562) was “Active”. The inhibition (U2OS) was “Active”, the inhibition (MCF7 [3]) was “Active” and the inhibition (SUM149PT) was “Active”. For the same compound, the Activity (HMEC [4]) was “Toxic”, the Activity (KOPN-8 [5]) was “Active” and the Activity (KOPN-8 [6]) was “inactive”. For the same compound, the Activity (MCF7 [7]) was “Active”.

`CC(=O)O[C@H]1/C2=C/[C@@H](C)C(=O)C[C@H]3[C@@H](/C=C(\C)C(=O)[C@H]2C[C@H]1C)C3(C)C` showed a half-life [8] of 0.517 h, a half-life [9] of 19.5 h and a half-life [10] of 124 h. The inhibition (MDA-MB-231) was “Active”, the Activity (KOPN-8 [11]) was 10% and the Activity (KOPN-8 [12]) was “Active”. For the same compound, the inhibition (KOPN-8 [13]) was “Dose-dependent effect”, the IC50 (B-ALL [14]) was 3.31 µM and the IC50 (B-ALL [15]) was 7.52 µM. For the same compound, the IC50 (B-ALL [16]) was 23.8 µM, the IC50 (B-ALL [17]) was 19.6 µM and the Activity (HMEC [18]) was “Toxic”. For the same compound, the Stability [19] was “Stable”, the Stability [20] was “Stable” and the Stability [21] was “Stable”. The Activity (BJ) was “Non-Toxic”.
